Screens as filed in PubChem.
TDP2 inh – human TDP2 enzyme inhibitors, primary screen, biochemical, epi absorbance, recombinant enzyme | T5PNP hydrolysis, p-nitrophenol absorbance 415 nm | inhibition, % at 12.8 µM | 370,000 tested, 0.34% active | AID 720702, 2013;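 active = inhibition above the mean of all tested compounds plus 3 SD, set per campaign, cut at about 25% in these data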;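 note: 0% = DMSO with enzyme and 100% = buffer with substrate but no TDP2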
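Test system: human TDP2 enzyme; Input: 120 nM TDP2 per well; Buffer or medium: Mg2+-containing Tris-HCl buffer, pH 7.5; Reagent: 5 mM T5PNP; Dosing: 12.8 µM single point, 1% DMSO; Incubation: reaction 2 h, 37 °C; Detection: p-Nitrophenol epi absorbance; Read-out: % inhibition relative to enzyme-containing and enzyme-free wells; Replicates: single well per compound.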
UHRF1 binding – UHRF1 methylated DNA binding inhibitors, primary screen, counter-screen for MBD2 inhibitor project, biochemical, TR-FRET, human UHRF1, single concentration. E3 ubiquitin-protein ligase UHRF1 (Homo sapiens), Q96T88. UHRF1 binding to methylated oligo. inhibition, % at 4.4 µM. 370,000 tested, 0.75% active; in the data active = inhibition above about 21%;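 note: UHRF1 SRA domain binding a hemimethylated CpG hairpin DNA probe; 0% = median of test compound wells and 100% = reference inhibitor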
LEDGF integ inh – blockers of LEDGF/p75-dependent integrase strand transfer – biochemical, TR-FRET, high throughput, primary screen; HIV-1 integrase (with human LEDGF/p75); TR-FRET IN-LEDGF/p75 DNA integration, Eu/Cy5; inhibition, % at 3.7 µM; 370,000 tested, 0.64% active; AID 743269, 2014;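 active = inhibition above the screen-wide mean plus 3 SD, cut at about 13% in these data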;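 note: signal is the Cy5 over europium emission ratio at 671 and 618 nm; 0% = plate median of compound wells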
Rin1-Abl PPI inh – inhibitors of Rin1-Abl protein binding, primary screen, biochemical, TR-FRET. inhibition, % at 7.35 µM. 360,000 tested, 0.4% active. Tyrosine-protein kinase ABL1 (Homo sapiens) + Ras and Rab interactor 1 (Homo sapiens), …; in the data active = inhibition above about 5%, passing the limit was not always enough
MBD2 DNA inh – inhibitors of MBD2 binding to methylated DNA, primary screen, biochemical, TR-FRET, DNA-binding domain, human; 370,000 tested, 0.31% active; Methyl-CpG-binding domain protein 2 (Homo sapiens), Q9UBB5; inhibition, % at 4.4 µM; MBD2 binding to methylated oligonucleotide; AID 686964, 2013; in the data active = inhibition above about 13%
Starred values were filed as active, the others as inactive; / = no result shown. A selection: hits, their analogues and other compounds. The true share with any hit is near 1.9%.

SMILES	TDP2 inh	UHRF1 binding	LEDGF integ inh	Rin1-Abl PPI inh	MBD2 DNA inh
CC1CCCCC1NC(=S)Nc1ccc(SC(F)F)cc1 (configuration not stated)	6.3	37.9*	0.2	-1.9	0.9
O=C(O)c1ccccc1C1Nc2ccccc2C(=O)N1CCCN1CCOCC1 (configuration not stated)	-2.1	40.2*	2.5	1.2	4.7
COc1cc(NC(=O)CSc2nnnn2Cc2ccc3c(c2)OCO3)cc(OC)c1	4.1	23.8*	4.0	0.3	13.0
C[C@@H]1CC(=O)NN=C1c1ccc(NN=C(C#N)C#N)cc1	1.2	1.0	-1.6	/	-0.3
CC(C)Cc1cc(C(=O)Nc2ccc(F)cc2F)no1	7.4	24.2*	2.9	0.1	0.0
Cc1ccccc1N1CCN(C2CCCN(C(=O)CN3CCCC3=O)C2)CC1 (configuration not stated)	-4.8	1.3	0.1	-1.3	2.8
O=S(=O)(c1ccccc1C(F)(F)F)N1CCN(CC(O)COc2ccccc2F)CC1 (configuration not stated)	6.7	2.9	1.3	6.4	6.3
O=C(Oc1cc2oc(=O)c3c(c2cc1Cl)CCCC3)c1ccco1	4.4	23.8*	1.1	-2.0	11.9
Cc1ccc(NS(=O)(=O)c2cccs2)nc1	6.6	30.1*	1.7	-2.1	4.9
CCOC(=O)C1(Cc2cccc(OC)c2)CCN(C/C=C/c2ccc(OC)cc2)CC1	1.5	1.6	-0.1	3.2	9.6
Cc1ccccc1CNC1CCCCC1	-10.9	2.8	-0.8	0.0	-4.2
CC(CO)(CO)NC(=O)c1ccc(C#Cc2cccc(F)c2)cn1	6.4	3.0	2.0	/	3.2
COc1cc(OC)cc(-c2nnc(NC(=O)CCS(=O)(=O)c3ccc(C)cc3)o2)c1	9.1	-1.6	1.0	0.8	-3.0
CCC[C@H]1[C@@H](OC(=O)NC(CC)CC)CC[C@@]23CCCN2C(=O)CCC[C@@H]13	2.2	78.3*	-0.5	/	4.3
Cc1ccc(C2=N/C(=C\c3coc4ccccc4c3=O)C(=O)O2)cc1	3.1	3.6	40.0*	/	-2.2
CCCC(=O)OC12CCCN(C1)/C(=C/c1ccc(C#N)cc1)C2 (configuration not stated)	-1.5	-1.0	-5.0	/	-2.3
CCOC(=O)C1=NN(c2ccc(OC)cc2)C2C(=O)N(c3ccccc3OC)C(=O)C12 (configuration not stated)	0.8	-2.2	0.1	-2.5	0.1
CCN(CCn1cccn1)C(=O)c1cc(COc2ccccc2SC)on1	-2.7	35.0*	-1.6	-2.3	2.2
OC(c1ccc(F)c(F)c1)c1ncc(-c2ccc(F)cc2)[nH]1 (configuration not stated)	-4.3	-1.1	0.9	-2.8	-3.0
O=c1c2ccc(F)cc2sn1-c1ccccc1	-1.3	87.6*	0.4	-2.5	1.2
CN(CC(=O)Nc1c(Cl)cccc1Cl)C(=O)C1CSC2(C)CCC(=O)N12 (configuration not stated)	-4.6	-1.2	1.2	0.6	0.6
CSc1ccccc1NC(=O)NCCCl	0.5	22.1*	-1.1	0.8	1.7
c1ccc(-c2nnc3nc(N4CCCCC4)nc(N4CCCCC4)n23)cc1	10.1	0.6	-1.2	2.2	3.9
CC(C)(C)CCN1CCC[C@H](NC(=O)COc2ccc(F)c(Cl)c2)C1	6.9	2.9	-3.9	/	-0.4
O=[N+]([O-])c1ccc2c(c1)ncn2CCc1ccccc1	5.9	26.3*	-2.4	1.2	0.2
SMILES	TDP2 inh	UHRF1 binding	LEDGF integ inh	Rin1-Abl PPI inh	MBD2 DNA inh
CCc1ccc(/C=C2\SC(=S)N(CCC(=O)Nc3cc(C)on3)C2=O)cc1	2.3	-3.6	0.1	5.6	-0.7
Cc1ccc(OCC(=O)NNC(=O)c2cccnc2)cc1	3.6	26.6*	3.6	1.3	8.4
COc1cccc(OC)c1NC(=O)C1CCCN1C(=O)Nc1ccccc1F (configuration not stated)	0.8	-0.1	0.9	1.4	-0.7
Cc1nn(-c2ccccc2)c2nc(-c3ccco3)cc(C(=O)O)c12	9.4	14.0	16.4*	-2.6	4.8
COc1ccccc1C1=NNC(=Nc2cccc(S(=O)(=O)N(C)C)c2)SC1	6.5	-0.6	3.6	4.0	-5.2
O=C(NNC(=O)c1cc([N+](=O)[O-])ccc1Cl)c1cccs1	-15.6	4.3	-0.3	-1.2	-0.8
CCCCn1c(N)c(N(CC(C)C)C(=O)c2cc3c(s2)CCCCC3)c(=O)[nH]c1=O	2.1	56.9*	1.3	-3.8	-3.4
CCn1c(SC(C)C(=O)O)nc2sc3c(c2c1=O)CCC3 (configuration not stated)	0.7	27.9*	10.5	-1.9	10.2
CCOC(=O)C1=NN(C(=O)Nc2ccc(OC)cc2)C2C(=O)N(c3cccc(C(F)(F)F)c3)C(=O)C12 (configuration not stated)	-6.5	-3.3	0.8	0.4	32.8*
CC(C)(C)c1ccc(-c2noc(-c3ccc4c(c3)CCO4)n2)cc1	11.0	24.5*	0.2	-4.1	0.4
O=C(COc1ccc(Br)cc1)NNC(=O)c1cc(S(=O)(=O)N2CCOCC2)ccc1Cl	-1.2	-1.6	35.3*	3.2	-3.0
COC(=O)c1ccc2nc(-c3ccc(Cl)cc3)c(Cc3ccsc3)n2c1	9.8	20.8*	-3.7	/	8.8
C[C@@H]1CN([C@@H](C)CO)S(=O)(=O)c2ccc(C#CC3CCCCC3)cc2O[C@@H]1CN(C)Cc1cccnc1	-11.6	23.7*	1.8	0.8	10.6
O=C(COC(=O)COc1ccccc1)Nc1ncc([N+](=O)[O-])s1	-4.7	7.2	31.8*	3.2	2.4
O=C(Cn1cnc([N+](=O)[O-])c1)Nc1ccc(Cl)cc1Cl	6.2	-1.0	-1.0	2.9	1.2
Cc1sc2nc(COC(=O)CNC(=O)c3cc(F)ccc3F)[nH]c(=O)c2c1C	2.1	1.2	1.8	/	-1.1
O=C(OCc1cn(Cc2ccc(F)cc2F)nn1)N1CCOCC1	0.3	2.5	-3.5	/	0.8
Cc1ccc(-c2nc(Nc3ccc(O)cc3)c3ccccc3n2)cc1	-5.7	1.3	3.4	1.3	-1.2
Cc1ccnc(NS(=O)(=O)c2cccs2)c1	-7.2	-2.4	-4.0	0.2	-1.8
COC(=O)c1ccc2nc(-c3cccc(Cl)c3)c(Cc3ccccc3C(F)(F)F)n2c1	10.2	22.1*	0.0	/	12.6
